This note sets out measurements from ChEMBL document CHEMBL1165965, “Synthesis and structure-activity relationships of 1,2,3,4-tetrahydropyrido[2,3-b]pyrazines as potent and selective inhibitors of the anaplastic lymphoma kinase” (Bioorg Med Chem, 2010).

Assay [1] deals with Dual specificity mitogen-activated protein kinase kinase 2 (Homo sapiens) (UniProt P36507). The assay is described as follows: Inhibition of MEK2 at 1 uM.
Assay [2] deals with Protein kinase C eta type (Homo sapiens) (UniProt P24723). Nature of the assay: Inhibition of PRKCH at 1 uM.
Assay [3] deals with Activin receptor type-2A (Homo sapiens) (UniProt P27037). Nature of the assay: Inhibition of ACVR2A at 1 uM. The gist of the method: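 Ambit KINOMEscan screen at a single concentration across a 250–400 kinase panel, recorded as percent inhibition. Selectivity was expressed as S(90), the fraction of kinases inhibited >90%.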
Assay [4] deals with T1, Tyrosine-protein kinase Tec (Homo sapiens) (UniProt P42680).
T1 sequence (whole entry): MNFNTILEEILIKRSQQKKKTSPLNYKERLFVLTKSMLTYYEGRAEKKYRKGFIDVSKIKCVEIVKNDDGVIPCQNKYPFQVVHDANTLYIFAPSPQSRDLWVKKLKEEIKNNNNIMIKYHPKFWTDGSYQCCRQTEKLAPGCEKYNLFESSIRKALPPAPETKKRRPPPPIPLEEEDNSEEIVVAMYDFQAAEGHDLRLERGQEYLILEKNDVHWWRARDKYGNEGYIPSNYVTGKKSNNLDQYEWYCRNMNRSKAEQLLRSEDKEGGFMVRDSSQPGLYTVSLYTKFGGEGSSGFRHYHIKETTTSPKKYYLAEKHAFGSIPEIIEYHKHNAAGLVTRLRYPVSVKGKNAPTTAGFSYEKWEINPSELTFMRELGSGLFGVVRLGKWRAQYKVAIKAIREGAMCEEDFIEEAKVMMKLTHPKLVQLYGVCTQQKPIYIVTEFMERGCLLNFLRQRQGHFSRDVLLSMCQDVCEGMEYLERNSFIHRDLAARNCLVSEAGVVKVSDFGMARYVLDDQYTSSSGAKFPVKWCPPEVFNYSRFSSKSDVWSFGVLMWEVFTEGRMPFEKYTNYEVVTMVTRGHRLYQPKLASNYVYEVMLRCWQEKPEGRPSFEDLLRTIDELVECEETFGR
Nature of the assay: Inhibition of TEC at 1 uM.

For assay [5], the target named is Serine/threonine-protein kinase 33 (Homo sapiens) (UniProt Q9BYT3). The assay is described as follows: Inhibition of STK33 at 1 uM.
In assay [6] the target is Protein kinase C theta type (Homo sapiens) (UniProt Q04759). The assay is described as follows: Inhibition of PRKCQ at 1 uM.
For assay [7], the target named is SRSF protein kinase 3 (Homo sapiens) (UniProt Q9UPE1). Nature of the assay: Inhibition of SRPK3 at 1 uM.
The target in assay [8] is T2, Phosphorylase b kinase gamma catalytic chain, liver/testis isoform (Homo sapiens) (UniProt P15735).
T2 sequence (whole entry): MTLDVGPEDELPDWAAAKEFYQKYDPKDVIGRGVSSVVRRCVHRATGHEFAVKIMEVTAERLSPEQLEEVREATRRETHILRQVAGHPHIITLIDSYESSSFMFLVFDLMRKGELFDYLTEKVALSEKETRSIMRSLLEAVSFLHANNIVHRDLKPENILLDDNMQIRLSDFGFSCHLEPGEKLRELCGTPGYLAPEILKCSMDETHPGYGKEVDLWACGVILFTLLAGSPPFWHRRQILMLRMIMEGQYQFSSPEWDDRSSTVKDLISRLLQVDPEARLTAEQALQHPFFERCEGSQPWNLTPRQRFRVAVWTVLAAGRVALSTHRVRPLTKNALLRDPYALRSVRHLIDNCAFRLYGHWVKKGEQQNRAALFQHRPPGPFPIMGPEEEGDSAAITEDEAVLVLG
Nature of the assay: Inhibition of PHKG2 at 1 uM.

The target in assay [9] is Homeodomain-interacting protein kinase 1 (Homo sapiens) (UniProt Q86Z02). The assay is described as follows: Inhibition of HIPK1 at 1 uM. A digest of the protocol: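 Single-concentration screen on the Ambit KINOMEscan platform, run against a panel of 250–400 kinases. Per-kinase inhibition was also summarized as S(90), the fraction of kinases inhibited by more than 90%.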

Assay [10] deals with Serine/threonine-protein kinase PAK 1 (Homo sapiens) (UniProt Q13153). The assay is described as follows: Inhibition of PAK1 at 1 uM.
In assay [11] the target is T3, Serine/threonine-protein kinase LATS1 (Homo sapiens) (UniProt O95835).
T3 sequence (whole entry): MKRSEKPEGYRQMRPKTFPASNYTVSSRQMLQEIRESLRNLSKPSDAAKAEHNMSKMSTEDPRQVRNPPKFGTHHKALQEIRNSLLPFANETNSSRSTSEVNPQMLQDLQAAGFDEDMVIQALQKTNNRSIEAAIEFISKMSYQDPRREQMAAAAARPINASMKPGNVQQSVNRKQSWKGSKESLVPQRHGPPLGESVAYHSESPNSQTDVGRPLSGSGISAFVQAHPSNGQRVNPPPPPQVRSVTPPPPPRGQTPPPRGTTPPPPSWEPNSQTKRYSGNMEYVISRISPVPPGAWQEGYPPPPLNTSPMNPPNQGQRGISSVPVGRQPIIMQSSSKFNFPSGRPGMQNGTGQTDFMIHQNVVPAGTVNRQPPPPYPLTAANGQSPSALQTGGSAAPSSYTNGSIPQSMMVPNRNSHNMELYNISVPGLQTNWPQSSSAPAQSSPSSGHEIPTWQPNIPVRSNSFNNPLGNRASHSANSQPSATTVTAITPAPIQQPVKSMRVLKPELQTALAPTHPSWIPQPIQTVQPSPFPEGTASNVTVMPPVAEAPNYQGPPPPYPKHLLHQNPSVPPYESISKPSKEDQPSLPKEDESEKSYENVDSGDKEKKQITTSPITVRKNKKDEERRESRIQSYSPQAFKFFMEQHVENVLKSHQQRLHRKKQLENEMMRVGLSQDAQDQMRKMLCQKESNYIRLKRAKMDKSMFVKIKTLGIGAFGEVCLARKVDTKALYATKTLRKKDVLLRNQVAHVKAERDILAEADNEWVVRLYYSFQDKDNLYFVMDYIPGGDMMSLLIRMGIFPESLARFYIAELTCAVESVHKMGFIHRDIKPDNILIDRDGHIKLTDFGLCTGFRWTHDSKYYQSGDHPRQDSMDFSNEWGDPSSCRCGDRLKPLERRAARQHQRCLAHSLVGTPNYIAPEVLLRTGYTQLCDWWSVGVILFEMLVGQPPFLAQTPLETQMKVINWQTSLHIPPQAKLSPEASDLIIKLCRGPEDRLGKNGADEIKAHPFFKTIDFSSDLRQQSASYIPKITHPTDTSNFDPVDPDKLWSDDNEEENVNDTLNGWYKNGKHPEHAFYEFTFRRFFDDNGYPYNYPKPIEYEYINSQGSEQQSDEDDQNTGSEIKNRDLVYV
The assay is described as follows: Inhibition of LATS1 at 1 uM.

Sequence of Dual specificity mitogen-activated protein kinase kinase 2 (Homo sapiens) (P36507 whole entry): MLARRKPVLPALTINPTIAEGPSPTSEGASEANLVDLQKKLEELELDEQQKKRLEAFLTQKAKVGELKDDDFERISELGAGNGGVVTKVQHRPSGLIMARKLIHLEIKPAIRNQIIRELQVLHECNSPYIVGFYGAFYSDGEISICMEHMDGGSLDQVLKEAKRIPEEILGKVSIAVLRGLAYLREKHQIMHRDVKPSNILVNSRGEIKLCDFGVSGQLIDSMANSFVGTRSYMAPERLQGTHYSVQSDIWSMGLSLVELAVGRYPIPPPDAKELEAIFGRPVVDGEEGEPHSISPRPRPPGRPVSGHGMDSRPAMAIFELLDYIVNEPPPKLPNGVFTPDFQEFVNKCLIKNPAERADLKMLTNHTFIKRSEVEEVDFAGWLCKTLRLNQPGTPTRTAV
Sequence of Protein kinase C theta type (Homo sapiens) (Q04759 whole entry, looked up): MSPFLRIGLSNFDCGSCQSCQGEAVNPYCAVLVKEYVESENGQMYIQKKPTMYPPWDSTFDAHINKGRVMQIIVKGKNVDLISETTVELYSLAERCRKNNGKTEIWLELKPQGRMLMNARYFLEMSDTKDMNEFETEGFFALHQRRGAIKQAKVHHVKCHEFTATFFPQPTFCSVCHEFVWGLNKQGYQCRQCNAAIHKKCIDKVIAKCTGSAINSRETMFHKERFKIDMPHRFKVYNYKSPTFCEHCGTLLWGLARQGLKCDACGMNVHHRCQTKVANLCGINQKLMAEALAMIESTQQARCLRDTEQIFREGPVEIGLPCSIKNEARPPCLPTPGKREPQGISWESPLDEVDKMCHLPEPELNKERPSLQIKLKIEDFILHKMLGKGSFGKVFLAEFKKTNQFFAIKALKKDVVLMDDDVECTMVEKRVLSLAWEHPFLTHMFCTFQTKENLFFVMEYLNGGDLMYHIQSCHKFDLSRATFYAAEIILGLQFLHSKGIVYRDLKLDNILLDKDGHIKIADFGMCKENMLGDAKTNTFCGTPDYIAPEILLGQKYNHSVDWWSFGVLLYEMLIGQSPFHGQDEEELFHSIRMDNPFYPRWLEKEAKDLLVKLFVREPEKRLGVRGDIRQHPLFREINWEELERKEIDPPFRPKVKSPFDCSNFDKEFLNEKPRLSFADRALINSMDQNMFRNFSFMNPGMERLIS
Sequence of Homeodomain-interacting protein kinase 1 (Homo sapiens) (Q86Z02 whole entry, looked up): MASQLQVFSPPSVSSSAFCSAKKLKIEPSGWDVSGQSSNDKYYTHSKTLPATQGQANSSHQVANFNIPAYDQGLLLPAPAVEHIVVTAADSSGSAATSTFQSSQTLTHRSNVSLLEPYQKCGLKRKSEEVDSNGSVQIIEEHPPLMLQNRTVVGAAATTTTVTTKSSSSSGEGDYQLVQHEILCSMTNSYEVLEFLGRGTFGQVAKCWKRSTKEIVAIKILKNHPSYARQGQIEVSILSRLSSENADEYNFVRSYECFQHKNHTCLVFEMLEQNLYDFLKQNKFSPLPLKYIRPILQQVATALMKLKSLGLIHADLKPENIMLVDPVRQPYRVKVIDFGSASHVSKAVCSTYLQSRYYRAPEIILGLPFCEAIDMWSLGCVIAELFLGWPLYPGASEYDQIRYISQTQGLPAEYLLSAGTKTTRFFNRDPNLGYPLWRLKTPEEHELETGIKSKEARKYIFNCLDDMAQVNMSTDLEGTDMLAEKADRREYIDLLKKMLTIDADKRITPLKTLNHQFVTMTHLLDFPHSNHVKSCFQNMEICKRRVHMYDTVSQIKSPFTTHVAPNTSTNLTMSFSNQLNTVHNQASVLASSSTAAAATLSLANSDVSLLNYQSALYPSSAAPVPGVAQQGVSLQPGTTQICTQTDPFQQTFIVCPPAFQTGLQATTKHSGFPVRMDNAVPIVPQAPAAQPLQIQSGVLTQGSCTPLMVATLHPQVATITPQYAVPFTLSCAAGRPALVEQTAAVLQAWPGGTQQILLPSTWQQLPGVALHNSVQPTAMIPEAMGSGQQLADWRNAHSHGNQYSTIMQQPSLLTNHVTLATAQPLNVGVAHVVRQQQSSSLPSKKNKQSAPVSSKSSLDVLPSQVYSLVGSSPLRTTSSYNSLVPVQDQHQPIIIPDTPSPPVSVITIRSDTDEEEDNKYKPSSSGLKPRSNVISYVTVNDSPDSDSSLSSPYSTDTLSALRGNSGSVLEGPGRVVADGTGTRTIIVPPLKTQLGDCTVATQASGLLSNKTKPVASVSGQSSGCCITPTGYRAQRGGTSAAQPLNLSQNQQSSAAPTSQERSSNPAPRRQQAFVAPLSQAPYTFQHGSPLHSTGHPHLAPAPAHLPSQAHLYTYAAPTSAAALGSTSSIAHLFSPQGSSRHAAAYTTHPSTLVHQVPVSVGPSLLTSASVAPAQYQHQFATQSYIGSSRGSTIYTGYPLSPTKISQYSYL
Sequence of Activin receptor type-2A (Homo sapiens) (P27037 whole entry): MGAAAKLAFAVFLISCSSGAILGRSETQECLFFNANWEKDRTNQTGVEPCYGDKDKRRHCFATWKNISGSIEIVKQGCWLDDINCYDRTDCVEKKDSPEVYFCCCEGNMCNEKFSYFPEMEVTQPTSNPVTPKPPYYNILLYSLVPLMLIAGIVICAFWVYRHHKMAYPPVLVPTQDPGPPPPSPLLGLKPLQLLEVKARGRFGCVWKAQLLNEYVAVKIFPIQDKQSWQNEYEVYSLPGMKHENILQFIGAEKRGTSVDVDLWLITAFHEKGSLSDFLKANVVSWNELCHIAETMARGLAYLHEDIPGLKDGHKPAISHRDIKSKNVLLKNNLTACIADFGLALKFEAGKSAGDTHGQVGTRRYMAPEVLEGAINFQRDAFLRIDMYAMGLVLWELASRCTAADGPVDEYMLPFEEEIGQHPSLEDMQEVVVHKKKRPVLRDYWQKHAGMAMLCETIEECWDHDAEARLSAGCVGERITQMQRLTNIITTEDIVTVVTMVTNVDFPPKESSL
Sequence of Serine/threonine-protein kinase 33 (Homo sapiens) (Q9BYT3 whole entry, looked up): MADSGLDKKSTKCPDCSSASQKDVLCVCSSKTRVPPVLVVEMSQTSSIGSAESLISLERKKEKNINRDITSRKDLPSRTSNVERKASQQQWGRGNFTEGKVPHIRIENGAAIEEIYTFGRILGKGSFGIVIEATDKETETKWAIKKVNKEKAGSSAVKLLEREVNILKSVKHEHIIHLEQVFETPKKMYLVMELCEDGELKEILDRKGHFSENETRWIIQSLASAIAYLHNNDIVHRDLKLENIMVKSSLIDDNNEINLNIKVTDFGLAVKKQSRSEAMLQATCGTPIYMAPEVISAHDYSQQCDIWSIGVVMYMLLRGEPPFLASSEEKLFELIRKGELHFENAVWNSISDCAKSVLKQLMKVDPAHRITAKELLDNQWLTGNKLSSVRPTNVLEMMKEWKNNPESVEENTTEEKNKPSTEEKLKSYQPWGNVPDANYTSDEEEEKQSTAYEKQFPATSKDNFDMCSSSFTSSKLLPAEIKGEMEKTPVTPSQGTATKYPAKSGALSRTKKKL
Sequence of SRSF protein kinase 3 (Homo sapiens) (Q9UPE1 whole entry, canonical isoform): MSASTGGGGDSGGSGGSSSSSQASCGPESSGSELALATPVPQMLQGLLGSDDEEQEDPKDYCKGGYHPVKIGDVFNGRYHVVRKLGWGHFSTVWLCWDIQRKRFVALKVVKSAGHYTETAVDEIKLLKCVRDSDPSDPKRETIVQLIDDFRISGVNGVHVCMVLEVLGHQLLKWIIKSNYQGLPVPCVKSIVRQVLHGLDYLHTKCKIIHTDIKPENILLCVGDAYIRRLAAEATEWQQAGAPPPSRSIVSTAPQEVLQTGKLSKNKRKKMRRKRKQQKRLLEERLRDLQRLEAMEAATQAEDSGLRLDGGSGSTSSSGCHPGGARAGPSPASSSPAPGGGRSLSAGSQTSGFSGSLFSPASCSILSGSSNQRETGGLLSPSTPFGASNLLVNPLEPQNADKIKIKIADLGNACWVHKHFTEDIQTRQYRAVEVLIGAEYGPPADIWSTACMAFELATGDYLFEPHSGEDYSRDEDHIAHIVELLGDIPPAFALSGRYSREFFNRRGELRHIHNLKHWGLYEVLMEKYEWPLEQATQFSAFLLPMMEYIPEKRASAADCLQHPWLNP
Sequence of Serine/threonine-protein kinase PAK 1 (Homo sapiens) (Q13153 whole entry): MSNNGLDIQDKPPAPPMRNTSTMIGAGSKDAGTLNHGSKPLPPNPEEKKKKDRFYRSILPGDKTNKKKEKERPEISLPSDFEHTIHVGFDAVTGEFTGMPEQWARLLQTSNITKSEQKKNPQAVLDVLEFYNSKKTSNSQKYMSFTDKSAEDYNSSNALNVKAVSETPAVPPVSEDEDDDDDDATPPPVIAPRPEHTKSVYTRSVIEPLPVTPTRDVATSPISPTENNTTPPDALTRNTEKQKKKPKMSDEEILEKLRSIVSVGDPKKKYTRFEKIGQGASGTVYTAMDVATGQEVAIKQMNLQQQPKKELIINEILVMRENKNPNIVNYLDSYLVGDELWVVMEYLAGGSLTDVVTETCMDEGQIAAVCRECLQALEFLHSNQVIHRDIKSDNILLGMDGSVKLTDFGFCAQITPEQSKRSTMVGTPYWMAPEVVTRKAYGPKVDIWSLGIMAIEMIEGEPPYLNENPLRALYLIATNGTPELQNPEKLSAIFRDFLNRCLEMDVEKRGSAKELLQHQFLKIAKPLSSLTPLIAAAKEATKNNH

A word on the inhibition: it is the drop in the measured response relative to a control, in per cent. As for `FC(F)(F)c1ccc(Cl)cc1CN1CCNc2ncc(-c3ccnc(N4CCNCC4)c3)cc21`, the inhibition in assay [1], in assay [2], in [3], in assay [4], in [5] and in assay [6] was below 50% each time. Further, the inhibition in [7], in assay [8], in [9], in [10] and in assay [11] was below 50% in each case.

Turning to `CN1CCN(c2ccc(-c3cnc4c(c3)N(Cc3cc(Cl)ccc3Cl)CCN4)cn2)CC1`, the inhibition in assay [1], in assay [2], in assay [3], in [4], in assay [5] and in assay [6] was below 50% in each case. Further, the inhibition in assay [7], in [8], in [9], in assay [10] and in assay [11] was below 50% each time.

With `COC1CCN(C(=O)c2ccc(-c3cnc4c(c3)N(Cc3cc(Cl)ccc3C(F)(F)F)CCN4)cc2)CC1`, the inhibition in assay [2], in [3], in assay [8], in [9] and in assay [10] was below 50% each time.

Take `O=C(c1ccc(-c2cnc3c(c2)N(Cc2cc(Cl)ccc2C(F)(F)F)CCN3)cc1)N1CCCCC1`: the inhibition in assay [2], in assay [3], in assay [8], in assay [9] and in assay [10] was below 50% throughout.

`O=C(O)c1ccc(-c2cnc3c(c2)N(Cc2cc(Cl)ccc2C(F)(F)F)CCN3)cc1`: the inhibition in [2], in assay [3], in assay [8], in assay [9] and in assay [10] was below 50% in each case.

Regarding `CN1CCN(c2ccc(-c3cnc4c(c3)N(Cc3cc(F)ccc3F)CCN4)cn2)CC1`, the inhibition in [1], in assay [2], in assay [3], in [4], in assay [5] and in assay [6] was below 50% throughout. In addition, the inhibition in [7] is below 50%; in [8], below 50%; in assay [9], 72.2%; in [10], below 50%; in assay [11], below 50%.

Consider `O=C(c1ccc(-c2cnc3c(c2)N(Cc2cc(Cl)ccc2C(F)(F)F)CCN3)cc1)N1CCC(N2CCCC2)CC1`, for which the inhibition is below 50% in assay [2]; below 50% in assay [3]; 79.8% in assay [5]; below 50% in assay [8]; below 50% in assay [9]; below 50% in assay [10].

For `CN1CCN(c2ccc(-c3cnc4c(c3)N(Cc3c(F)ccc(F)c3Cl)CCN4)cn2)CC1`, the inhibition in [1], in assay [2], in assay [3], in [4], in assay [5] and in [6] was below 50% in each case. In addition, the inhibition in [7] was below 50%; in assay [8] it was below 50%; in assay [9] it was 70%; in assay [10], below 50%; in [11] it was below 50%.

With `CC(=O)N1CCN(c2cc(-c3cnc4c(c3)N(Cc3cc(Cl)ccc3C(F)(F)F)CCN4)ccn2)CC1`, the inhibition in [1], in assay [2], in [3], in assay [4], in assay [5] and in [6] was below 50% throughout. In addition, the inhibition in assay [7], in [8], in assay [9], in assay [10] and in assay [11] was below 50% in each case.

Consider `CN1CCN(c2ccc(-c3cnc4c(c3)N(Cc3cc(Cl)ccc3C(F)(F)F)CCN4)cn2)CC1`, for which the inhibition in [1], in assay [2], in assay [3], in assay [4], in assay [5] and in assay [6] was below 50% each time. Also, the inhibition in assay [7], in assay [8], in assay [9], in assay [10] and in [11] was below 50% each time.
